Screening data deposited in PubChem by Broad Institute.
RAD54 branch = RAD54 (human) branch migration inhibition. Q92698. RAD54 Holliday junction branch migration, FAM/BHQ fluorescence. inhibition, % at 10.4 µM. hit rate 0.14% among 360,000;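 active means mean normalized replicate activity at least 40 and at least half of replicates scoring 40 or more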;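 further: 0% = median of neutral control wells and 100% = median of positive control wells; inhibitors cause a drop in the FAM fluorescence signal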
PAX8 inh HTS = lowers PAX8-driven luciferase in RMG-I cells. RMG-I TPO-luciferase reporter, SteadyGlo, 24 h. hit rate 1.2% among 360,000. inhibition, % at 12.6 µM. AID 652154;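 active means mean replicate inhibition at least 60% with every replicate also reaching 60%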;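 further: luciferase light reporting Pax8 driven TPO promoter activity; plate controls were median of neutral control wells for no effect and mitoxantrone controls for full effect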
FN deposit inh = fibronectin deposition inhibition | AH1F fibroblasts, Alexa488-fibronectin deposition fluorescence, overnight | inhibition, % at 12.6 µM | hit rate 0.086% among 350,000 | AID 743247;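 active means mean inhibition across replicates of 30% or more, regardless of how many single replicates reach that level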;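 further: positive control wells lacked labelled fibronectin entirely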
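Material: AH1F fibroblast monolayer depositing Alexa488-labelled fibronectin into matrix | Input: 10000 AH1F cells/well | Medium: DMEM plus 2% serum, read in PBS | Reagent: Alexa488-fibronectin, 24 nM final in well | Compound dosing: One dose per compound, pinned | Schedule: 1 h adhesion, overnight exposure | Measured by: Fluorescence at 485 nm excitation, 525 nm emission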
RAD52 inh = inhibitors of human RAD52 DNA annealing; P43351; recombinant RAD52 DNA annealing, FRET fluorescence; inhibition, % at 18.7 µM; hit rate 0.46% among 360,000;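 active means every replicate showing at least 50% inhibition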
Target sequence (P43351 whole entry, looked up): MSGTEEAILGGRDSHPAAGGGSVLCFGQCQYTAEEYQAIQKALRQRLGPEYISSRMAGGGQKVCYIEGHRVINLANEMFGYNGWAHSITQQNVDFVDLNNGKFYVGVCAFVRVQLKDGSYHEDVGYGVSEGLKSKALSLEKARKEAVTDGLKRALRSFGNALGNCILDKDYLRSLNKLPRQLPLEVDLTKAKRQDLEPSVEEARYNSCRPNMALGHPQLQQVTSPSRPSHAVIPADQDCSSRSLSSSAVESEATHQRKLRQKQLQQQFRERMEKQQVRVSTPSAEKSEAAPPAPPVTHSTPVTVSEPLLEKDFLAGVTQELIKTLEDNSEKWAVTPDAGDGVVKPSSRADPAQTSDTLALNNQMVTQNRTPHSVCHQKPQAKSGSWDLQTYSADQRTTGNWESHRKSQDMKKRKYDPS
The depositor's hits bear a star; . = not tested or not shown. Only some compounds are listed: those with a hit (about 1.3% of all), similar ones and a draw of the others.

SMILES | RAD54 branch | PAX8 inh HTS | FN deposit inh | RAD52 inh
O=C1NC(c2ccc(-c3ccccc3[N+](=O)[O-])o2)C(C(=O)c2ccccc2)C(O)(C(F)(F)F)N1 (centres undefined) | . | -4.6 | -1.1 | -2.1
CNC1=C([N+](=O)[O-])CC([N+](=O)[O-])=C(N2CCNCC2)N1C | . | -9.3 | -1.5 | -6.6
C[C@H]1CCCCO[C@H](CN(C)Cc2ccc(Cl)c(Cl)c2)[C@@H](C)CN([C@@H](C)CO)C(=O)c2cc(NC(=O)Nc3ccc(C(F)(F)F)cc3)ccc2O1 | 0.6 | 78.3* | . | -1.0
C[C@@H]1CN([C@@H](C)CO)C(=O)Cc2cc(NC(=O)CCCCCC(=O)Nc3ccccc3N)ccc2O[C@H]1CN(C)S(=O)(=O)c1ccccc1 | -2.2 | -13.9 | . | -4.2
CC(=O)c1cccc(NC(=O)CN(C)S(=O)(=O)c2cccc3nsnc23)c1 | 3.0 | -20.9 | 11.3 | 4.2
C[C@H]1CCCCO[C@H](CN(C)C(=O)Nc2cccc3ccccc23)[C@@H](C)CN([C@@H](C)CO)C(=O)c2cc(NC(=O)CCC(F)(F)F)ccc2O1 | -6.8 | 70.6* | -2.2 | .
C[C@@H]1CCCCO[C@@H](CN(C)S(=O)(=O)c2ccc(Cl)cc2)[C@H](C)CN([C@@H](C)CO)C(=O)c2cc(N(C)C)ccc2O1 | . | 79.3* | . | .
OC1CCCN(Cc2ccc3ccc4cccc5ccc2c3c45)C1 (centres undefined) | 91.3* | . | . | .
CCOc1ccc(CN(C)CC(=O)Nc2cccc(S(=O)(=O)N(C)c3ccccc3)c2)cc1 | -4.5 | 15.1 | -0.6 | -3.0
CN(C)C(=O)[C@H]1[C@H](CO)[C@H]2Cn3c(ccc(C4=CCCCC4)c3=O)[C@@H]1N2C | 4.6 | 2.2 | . | 63.4*
COc1ccc(-c2ccc3c(c2)[C@@H]2[C@@H](CCN2C(=O)NC2CCCCC2)[C@H](CO)N3C)cc1 | 8.9 | 81.7* | -3.0 | -3.5
COc1cccc(C(=O)Nc2ccc3c(c2)C(=O)N(C)C[C@H](OC)[C@@H](C)CN(C)[C@@H](C)CO3)c1 | 2.4 | . | -10.1 | 9.6
C[C@H]1CN([C@@H](C)CO)C(=O)c2cccc(NC(=O)Nc3ccc(F)cc3)c2O[C@H]1CN(C)S(=O)(=O)c1ccc(Cl)cc1 | 2.0 | 66.7* | -1.2 | -13.3
COc1cccc(C(=O)Oc2ccc(/C=N/Nc3ccc(C(=O)O)cc3)cc2OC)c1 | -1.7 | -72.2 | 5.8 | -15.6
COc1ccc(-c2ccc3c(c2)[C@H]2[C@H](CCN2S(=O)(=O)c2ccc(OC)cc2)[C@@H](CO)N3C)cc1 | -4.1 | 79.4* | 5.8 | 24.8
COc1cccc(C2C(C(=O)Nc3cccnc3)=C(C)Nc3nnnn32)c1OC (centres undefined) | 2.0 | . | 6.0 | .
CCC(C(=O)N(C(C)C)C(C)C)c1ccccc1 (centres undefined) | -3.3 | 7.3 | -2.1 | 31.5
COc1ccc(NC(=O)Nc2ccc3c(c2)C(=O)N([C@@H](C)CO)C[C@@H](C)[C@@H](CN(C)Cc2ccc(C(F)(F)F)cc2)OCCCC[C@@H](C)O3)cc1 | -3.5 | 84.1* | 1.8 | -11.3
N#Cc1ccc(-c2ccc3c(c2)[C@@H]2[C@@H](CCN2S(=O)(=O)c2cccc(F)c2)[C@H](CO)N3)cc1 | 12.3 | 4.7 | 31.4* | -17.3
COc1ccc(Nc2nc(N3CCCC3)nc3ccccc23)c(OC)c1 | 99.5* | . | 3.6 | .
C[C@@H]1CN([C@H](C)CO)C(=O)c2cc(C#Cc3cccc(F)c3)cnc2O[C@@H]1CN(C)C(=O)C1CCC1 | -7.9 | 10.3 | . | 9.8
COc1ccc(/C=N\NC(=O)c2ccccc2Cl)cc1COc1c(F)c(F)c(F)c(F)c1F | -4.1 | . | 6.8 | -3.6
CCCCN1CCC(=O)NC1=O | -2.8 | -4.6 | -5.0 | -10.2
C[C@@H]1CN([C@H](C)CO)C(=O)c2cc(NS(=O)(=O)c3ccc(Cl)cc3)ccc2O[C@@H](C)CCCCO[C@H]1CN(C)S(=O)(=O)c1ccc(F)cc1 | -1.9 | 87.2* | 2.6 | -20.0
CC1CCCCC1NC(=O)CN1C(=O)CSc2cc(S(=O)(=O)N3CCCCCC3)ccc21 (centres undefined) | . | 84.7* | -4.0 | 4.2
Cc1cccn2c(=O)c3cc(C(=O)NCC4CCCO4)c(=N)n(CC4CCCO4)c3nc12 (centres undefined) | 20.9 | 4.8 | -3.0 | 16.5
COc1ccccc1C#Cc1ccc([C@@H]2[C@H](C#N)N(C(=O)C3CCCCC3)[C@H]2CO)cc1 | . | 25.8 | 0.5 | -4.2
Cc1ccc(S(=O)(=O)N(C)C[C@@H]2Oc3cc(C#Cc4ccncc4)ccc3S(=O)(=O)N([C@@H](C)CO)C[C@H]2C)cc1 | -6.8 | 82.6* | . | -77.7
